Screening results as filed in PubChem BioAssay.
This is a sample that favours compounds with a hit; in the whole collection about 2.3% have one here.
DSG3 Ab inh: human desmoglein-3 autoantibody binding inhibition. 0.48% of 310,000 active. binding (percent of control), % at 10 µM. DSG3-coupled beads, scFv-anti-DSG3-GFP binding, flow cytometry; active compounds read low. P32926. AID 588358;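 active means binding more than 3 SD below its plate's average and above zero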;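 further: hits lower antibody fragment binding to DSG3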
Mcl1-Bid inh: disrupts binding of human Mcl-1 to Bid peptide; TR-FRET Mcl-1/Bid-Dy647 peptide binding, 1536-well; inhibition, % at 21.7 µM; 0.97% of 220,000 active; AID 1021;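 active means compounds that cut the binding signal by more than half at the single screening dose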;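 further: His-tagged Mcl-1 with europium anti-His antibody binding Bid BH3 peptide; 0% = Mcl-1 plus peptide wells and 100% = peptide-only wells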
Target sequence (Q07820 whole entry, looked up): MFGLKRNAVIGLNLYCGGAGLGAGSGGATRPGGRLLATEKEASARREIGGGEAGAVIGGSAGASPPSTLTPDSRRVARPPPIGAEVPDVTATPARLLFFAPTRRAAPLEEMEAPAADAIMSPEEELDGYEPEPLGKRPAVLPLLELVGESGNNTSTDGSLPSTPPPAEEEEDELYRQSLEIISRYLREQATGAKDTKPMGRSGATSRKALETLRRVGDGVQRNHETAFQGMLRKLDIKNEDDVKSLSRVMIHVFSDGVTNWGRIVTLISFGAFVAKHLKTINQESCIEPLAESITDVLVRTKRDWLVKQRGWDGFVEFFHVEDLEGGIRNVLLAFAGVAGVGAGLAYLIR
Mcl1 Noxa PPI: disrupts binding of human Mcl-1 to Noxa peptide. 1.5% of 220,000 active. TR-FRET Mcl-1/Noxa peptide binding, 2 h. inhibition, % at 21.7 µM;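 active means compounds that cut the protein-peptide binding signal by more than 50% relative to plate controls in a single-dose test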;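 further: His-tagged Mcl-1 with rhodamine Noxa BH3 peptide and terbium anti-His antibody; 0% = Mcl-1 plus Noxa peptide wells and 100% = peptide-only wells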
MCL1 BIM primary: disrupts human MCL1 binding to BIM-BH3 peptide. GST-MCL1 / FITC-Bim-BH3 fluorescence polarization. inhibition, % at 10.9 µM. 0.68% of 320,000 active. Q07820;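 active means inhibition above the mean inhibition of all tested compounds plus 3 SD, set per campaign, cut at about 40% in these data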;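 further: 0% = DMSO wells and 100% = unlabeled Bim-BH3 peptide control; higher means more loss of mP so more displacement of Bim peptide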
Bim-Mcl-1: disrupts Bim peptide binding to human Mcl-1; Q07820; Bead-based flow cytometry, Bim peptide-Mcl-1 binding; inhibition, % at 10 µM; 0.1% of 190,000 active; in the data active means inhibition above about 40%;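 further: 0% = no compound tracer wells and 100% = peptide blocker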
T cell HTS: modulates CD8 T cell binding to vesicles. 0.068% of 330,000 active. 2C CD8+ T cell-vesicle binding, flow cytometry; active compounds read low. response (vesicle binding), % at 7 µM;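 active means response, share of CD8 T cells binding vesicles, and their 90th percentile fluorescence all below set limits, cut at about 80% in these data, passing the limit was not always enough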;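 further: values below 100% mean blocked vesicle binding to the CD8+ T cells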
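material = purified 2C TCR transgenic mouse naive CD8+ T cells | controls = Unloaded micro-vesicles (low), QL9 vesicles with 0.7% DMSO (high) | detection = cytometric PE anti-B7-1 and Alexa647 anti-CD8 signals after 1% paraformaldehyde fixation | incubation = binding step 1.5 h, 37 °C, antibody labelling 20 min, ice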
Bcl-xL conf: Bcl-xL (human) inhibition, MCL1 counter-screen confirmation; GST-Bcl-xL / FITC-Bim BH3 peptide FP binding; shares compounds with MCL1 BIM primary; 54% of 1,700 active; inhibition, % at 10.9 µM;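 active means inhibition above a cutoff equal to the mean inhibition of all tested compounds plus 3 SD, cut at about 30% in these data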;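 further: 0% = DMSO wells and 100% = unlabeled Bim BH3 control peptide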
Target sequence (Q07817 whole entry, looked up): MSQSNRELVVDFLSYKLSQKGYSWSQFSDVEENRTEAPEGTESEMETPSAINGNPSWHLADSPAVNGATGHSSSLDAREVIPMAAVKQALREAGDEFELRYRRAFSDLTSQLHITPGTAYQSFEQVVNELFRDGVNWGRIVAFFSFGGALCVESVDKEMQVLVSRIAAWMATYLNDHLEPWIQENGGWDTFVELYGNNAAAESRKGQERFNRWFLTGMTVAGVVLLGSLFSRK
MCL1 inh confirm: confirmation of human MCL1 and BIM-BH3 interaction inhibitors; 61% of 1,700 active; inhibition, % at 10.9 µM; shares compounds with MCL1 BIM primary; GST-MCL1 / FITC-Bim-BH3 fluorescence polarization;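 active means inhibition above the average of all tested compounds plus 3 SD, cut at about 40% in these data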;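 further: 0% = DMSO wells and 100% = unlabeled Bim-BH3 control peptide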
The depositor's hits bear a star; i = inactive; ? = inconclusive; . = not tested or not shown; + = active, no number.

SMILES	DSG3 Ab inh	Mcl1-Bid inh	Mcl1 Noxa PPI	MCL1 BIM primary	Bim-Mcl-1	T cell HTS	Bcl-xL conf	MCL1 inh confirm
CC(Oc1ccc(F)cc1)C(=O)Nc1cccc(-c2nn[nH]n2)c1 (stereo not given)	94	.	.	41*	.	110	-4	-23
O=C(c1cccc(-n2cccc2)c1)N1CCN(S(=O)(=O)c2ccccc2)CC1	83	.	.	51*	.	526	32*	88*
Cc1ccc(NC(=O)CN2C(=O)N/C(=C/c3cccn3-c3ccc(C(=O)O)cc3)C2=O)cc1	.	44	102*	79*	9	481	41*	85*
COc1cccc(NC(=O)c2ccc(N3C(=O)C4CC=CCC4C3=O)cc2)c1 (stereo not given)	96	.	.	5	.	150	.	.
CC1=CC(=Nc2c(C)n(C)n(-c3ccccc3)c2=O)C=CC1=O	.	-114	21	126*	.	244	28	25
Nc1nc(N)c(Cc2ccc(Cl)cc2Cl)c(N)n1	74	-10	7	1	0	230	.	.
N#Cc1c(N)sc(=S)c2c1CCCC2	104	-8	29	160*	1	266	62*	92*
CC(C)c1ccc(NC(=O)Cc2ccc(NC3=NC4CS(=O)(=O)CC4S3)cc2)cc1 (stereo not given)	100	.	.	12	.	639	.	.
CCCc1cc(=O)[nH]c(SCC(=O)N2CC3(C)CC2CC(C)(C)C3)n1 (stereo not given)	109	.	.	0	.	371	.	.
COc1ccc(-c2nn3c(-c4ccco4)nnc3s2)cc1OC	.	-30	35	-1	20	218	.	.
COCCn1c(=S)[nH]c2cc(C(=O)NC3CCCC(C)C3C)ccc2c1=O (stereo not given)	103	.	.	.	.	.	.	.
Brc1cccc(C2Nc3cccc4cccc(c34)N2)c1	96	.	.	44*	.	300	24	26
CCc1cc[n+](-c2nc([O-])sc2C=O)cc1	103	-35	-2	136*	-1	496	83*	119*
COc1ccccc1NC(=O)Nc1nc(CC(=O)N2CCN(c3ccccc3OC)CC2)cs1	102	.	.	-5	.	427	.	.
O=C1C(C2=NC(c3ccccn3)C3C(=O)N(c4ccc(Cl)cc4Cl)C(=O)C23)=C(O)c2ccccc21 (stereo not given)	97	-70	-13	0	.	312	.	.
COC(=O)C1=C(CSc2nc3c(cc2C#N)CN(C)CC3)OC(N)=C(C#N)C1c1ccccc1F (stereo not given)	.	-23	34	100*	-5	322	23	21
COc1ccc(C2OC34CCCCC3C(C#N)(C#N)C2(C#N)C(=N)O4)cc1 (stereo not given)	?	-51	-2	155*	-6	174	105*	135*
COc1ccc(CNC(=O)C(C#N)c2nc3ccccc3nc2N2CCCC2)cc1 (stereo not given)	100	-5	-12	54*	-2	181	63*	75*
COc1ccc(S(=O)(=O)N2CCc3ccccc32)cc1C(=O)N(CC(C)C)C1CCS(=O)(=O)C1 (stereo not given)	106	.	.	-5	.	283	.	.
COc1cccc(=O)c2c(C)n(-c3ccc(C(=O)O)cc3)c(C)c12	122	-35	19	91*	0	232	21	29
O=C(CSc1ccc(Cl)cc1)c1ccco1	93	4	41	64*	-1	700	23	75*
O=C(CCN1CCCCC1)c1ccccc1	123	-34	26	5	-4	406	.	.
NC(=O)CC(NC(=O)Cc1ccc(Br)cc1)c1ccc(NC2CCCCCCC2)c([N+](=O)[O-])c1 (stereo not given)	102	.	.	.	.	.	.	.
c1ccc(-c2noc(CN3CCN(c4ccccc4)CC3)n2)cc1	109	-43	-12	6	0	125	.	.
COc1ccccc1-n1c(C)c2c(OC)cccc(=O)c2c1C	128	-39	23	40*	0	279	21	24
SMILES	DSG3 Ab inh	Mcl1-Bid inh	Mcl1 Noxa PPI	MCL1 BIM primary	Bim-Mcl-1	T cell HTS	Bcl-xL conf	MCL1 inh confirm
COc1ccc(OC)c(C2C(C(=O)c3ccco3)=C(O)C(=O)N2CC2CCCO2)c1 (stereo not given)	104	.	.	-7	.	225	.	.
c1ccc(CSc2nnc([C@@H]3CCCN3)o2)cc1	99	4	38	10	-3	612	.	.
CCCCN(c1nc2ccccc2nc1Cl)S(=O)(=O)c1ccc(C)cc1	96	.	.	2	.	291	.	.
CCOc1ccc(OCCC(=O)OCC(=O)N2CCN(S(=O)(=O)c3ccc(C)cc3C)CC2)cc1	96	.	.	.	.	.	.	.
COc1ccc(OC(C)C(=O)NC2CCCCCCC2)cc1 (stereo not given)	115	.	.	5	.	297	.	.
CCCCC1CC(=O)NC1(C(=O)OCC)C(=O)OCC (stereo not given)	100	.	.	.	.	.	.	.
CCCCOc1[nH]c2nc(-c3ccco3)n(Cc3ccco3)c(=N)c2c1C#N	91	-12	6	163*	-2	213	90*	123*
CN1CCN(/N=C/c2c3ccccc3c(Cl)c3ccccc23)CC1	114	-6	11	127*	0	408	22	27
Cc1ccc(S(=O)(=O)NCC(=O)OCC(=O)Nc2cccc(S(=O)(=O)N3CCOCC3)c2)cc1	103	.	.	.	.	375	.	.
O=C(NCC(=O)N1CCN(S(=O)(=O)/C=C/c2ccccc2)CC1)c1ccccc1F	91	-3	17	-11	0	648	.	.
COc1ccc(N2CCN(C(=O)Cn3cnc4c(cnn4-c4ccc(C)cc4)c3=O)CC2)cc1	96	13	15	3	1	469	.	.
CC(=O)N1CC=C2C(C#N)=C(N)C(C#N)(C#N)C(CCc3ccccc3)C2C1 (stereo not given)	.	-51	-9	2	-1	256	.	.
Cc1cc(NS(=O)(=O)c2ccc(NC(=O)Cc3cccs3)cc2)no1	.	-30	19	8	-2	.	.	.
CC1(C)CC(=O)C2=C(C1)OC(N)=C(C#N)C2c1ccccc1[N+](=O)[O-] (stereo not given)	97	-52	14	186*	-1	346	93*	114*
Cc1cc(/C=N/NC(=O)c2ccc(O)cc2)c(C)n1CC(C)C	97	-31	3	4	.	154	.	.
CC(=O)Nc1ccc2c(c1)OCCO2	95	.	.	2	38	133	.	.
O=C(Nc1ccc(Cl)cc1)Nc1nnc(Cc2ccc([N+](=O)[O-])cc2)s1	95	15	16	7	-18	294	.	.
CCOC(=O)Cn1c(=O)c(-c2cc(Br)ccc2N)nc2ccccc21	i	-35	13	82*	.	147	108*	132*
COc1ccc(C2C(C(=O)c3cccs3)=C(O)C(=O)N2c2nncs2)cc1 (stereo not given)	107	-8	10	161*	4	220	144*	165*
CN(C)c1nc(N(C)C)c2cnn(C)c2n1	99	.	.	.	.	.	.	.
